# This is a sample that favours compounds with a hit; in the whole collection about 4.3% have one here.
# Rtt109 HAT inh: C. albicans Rtt109 histone acetyltransferase inhibition | AID 540336 | purified Rtt109/Vps75, ThioGlo CoA-SH fluorescence, 4 h | Q5AAJ8 | 0.16% of 330,000 active | inhibition, % at 34.9 µM;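 active = inhibition of at least 50% in every replicate; inconclusive = best replicate reaches 50% inhibition but some replicates fall short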
# Target sequence (Q5AAJ8 whole entry, looked up): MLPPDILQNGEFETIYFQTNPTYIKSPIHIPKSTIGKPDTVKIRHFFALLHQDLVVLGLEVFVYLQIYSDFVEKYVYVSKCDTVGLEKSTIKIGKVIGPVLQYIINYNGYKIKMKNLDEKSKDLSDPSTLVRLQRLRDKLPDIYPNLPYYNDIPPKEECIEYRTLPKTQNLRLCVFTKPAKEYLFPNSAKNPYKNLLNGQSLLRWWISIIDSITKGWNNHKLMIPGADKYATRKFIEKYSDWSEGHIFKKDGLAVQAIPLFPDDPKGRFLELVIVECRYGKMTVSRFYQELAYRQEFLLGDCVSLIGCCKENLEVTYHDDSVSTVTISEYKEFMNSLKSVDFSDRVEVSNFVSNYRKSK
# CAL PDZ FP-1: CAL PDZ (human) peptide binding inhibition | purified CAL PDZ, TMR-peptide fluorescence polarization, 1 h | inhibition, % at 24.9 µM | 0.92% of 300,000 active | Q9HD26;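 active = mean inhibition of at least 30% with at least half of replicates also reaching 30%; inconclusive = no clear call, values can overlap the other calls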;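 also: 0% = DMSO neutral control and 100% = excess unlabeled competitor peptide PRC23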
# Dyrk1A ADPGlo: blocks rat Dyrk1A kinase activity | Q63470 | 0.43% of 310,000 active | inhibition, % at 12.5 µM | ADP-Glo luminescence, NFATc1 peptide | AID 504441; in the data active = inhibition above about 50%;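 also: plate controls were vehicle with enzyme for no effect and no enzyme for full effect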
# CAL PDZ FP-2: inhibitors of human CAL PDZ peptide binding; Q9HD26; purified CAL PDZ, TMR-peptide fluorescence polarization, 1 h; inhibition, % at 20 µM; 0.02% of 330,000 active; AID 504414;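 active = highest replicate inhibition of at least 40%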;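 also: plate controls were DMSO neutral control wells for no effect and unlabeled competitor peptide control wells for full effect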
#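 Material: tagged CAL PDZ domain; buffer or medium: 25 mM sodium phosphate pH 7.4, 150 mM NaCl, TCEP, IgG, Thesit; compound dosing: single point, 20 µM; schedule: 1 h incubation at room temperature before polarization reading; measured by: FP readout, S and P plane fluorescence; read-out basis: percent inhibition from loss of millipolarization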
# ALR H2O2 inh: blocks human ALR sulfhydryl oxidase activity; P55789; purified ALR, DTT oxidation, H2O2 HRP-luminol luminescence; inhibition, % (no concentration beside the values); 3.8% of 290,000 active; AID 485317;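 active = mean replicate inhibition above about 79%, with every replicate also reaching it, limit read from the data; inconclusive = only one of the two criteria met; inactive = mean below limit and not every replicate reaching it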
# Target sequence (P55789 whole entry, looked up): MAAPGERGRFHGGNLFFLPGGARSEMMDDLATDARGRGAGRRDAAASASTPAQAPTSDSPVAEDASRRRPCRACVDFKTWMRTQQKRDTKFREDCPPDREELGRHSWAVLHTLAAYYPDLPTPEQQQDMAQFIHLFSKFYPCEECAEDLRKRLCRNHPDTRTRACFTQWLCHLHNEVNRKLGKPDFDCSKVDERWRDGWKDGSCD
# Numbers without * were called inactive; ? = inconclusive; nt = no result shown.
SMILES,Rtt109 HAT inh,CAL PDZ FP-1,Dyrk1A ADPGlo,CAL PDZ FP-2,ALR H2O2 inh
COC(=O)c1cc(NC(=O)c2cccc([N+](=O)[O-])c2C)ccc1Cl,4,0,2,0,-1
CCOC(=O)C1(C)Oc2ccccc2C(c2ccc(OC)cc2)=C1C(=O)OC (stereo not drawn),-4,-1,-2,0,nt
C/C(=N/NC(=O)CSc1nc2ccccc2n1C)c1ccncc1,-6,-1,-8,-2,-9
CCCCCCCn1c2c(c(=N)c3c1CCC3)CCCC2,24,1,-1,0,nt
CC(C)n1cc(/C=C2\NC(=O)N(c3cccc(Cl)c3)C2=O)c2ccccc21,-13,-3,22,0,nt
O=C(COC(=O)c1ccccn1)NC(=O)c1ccccc1,-1,-4,nt,-1,-11
COc1ccc(NC(=O)c2ccc(NC3=NC4CS(=O)(=O)CC4S3)cc2)cc1 (stereo not drawn),-9,2,3,-1,-1
Cc1cccc(-c2c3c(=O)n(C)c(=O)n(C)c3cn2-c2ccc(O)cc2)c1,32,nt,-4,-1,95*
O=C(C1=C(O)C(=O)N(CCN2CCOCC2)C1c1ccc(Cl)cc1)c1cc2ccccc2o1 (stereo not drawn),21,-3,-2,-4,5
Cc1ccc(N2CCN(C(=O)N3CCCC3)CC2)cc1Cl,-12,nt,4,0,98*
Cc1ccc(-n2ccnc(SCC(=O)NC3CCCC3)c2=O)cc1F,-84,-3,-4,-2,94*
O/N=C/c1ccc2ccccc2n1,-7,nt,-17,-2,-3
O=S(=O)(Cc1noc(-c2ccc(Cl)cc2)n1)Cc1ccco1,nt,nt,nt,nt,-4
O=c1ccc2cc(O)c(O)cc2o1,-307,-2,12,-1,96*
Cc1cccc(N2C(=O)CSC2c2cccnc2)c1 (stereo not drawn),4,-3,1,-3,99*
O=C(CCSCCc1ccccn1)Nc1ccc(Cc2ccncc2)cc1,-2,0,-1,-3,-23
O=C1NNC(c2ccccc2)=N/C1=C\c1ccccc1,-3,-2,-1,0,12
Cc1nc2cc(N)ccc2n1C1CCCCC1,24,nt,-5,0,100*
Cc1ccc2nc(-c3ccccc3)cc(C(=O)N(C)CC(=O)Nc3ccccc3Br)c2c1,17,-6,5,-2,-4
O=C(O)c1cccc(Cn2c(Cl)c(/C=N/NC(=O)c3cc4ccccc4cc3O)sc2=O)c1,1,47*,39,nt,40
COc1ccc(CNC(=O)Nc2cccs2)cc1OC,-5,-8,1,-1,5
Cc1ccc2c(c1)-c1ccccc1S(=O)(=O)N2,-1,-2,5,-2,95*
CC1CCN(C(=O)c2ccc3c(Cl)c4c(nc3c2)CCCC4)CC1,nt,-1,5,-3,7
Cc1cc(C(=O)NC2CCCc3c2cnn3-c2ccc(C(C)(C)C)cc2)nn1C (stereo not drawn),2,7,-2,-1,-6
COc1cccc(CNC(=O)COC(=O)CCCNC(=O)c2ccc(Cl)cc2)c1,-6,-8,0,-3,0
SMILES,Rtt109 HAT inh,CAL PDZ FP-1,Dyrk1A ADPGlo,CAL PDZ FP-2,ALR H2O2 inh
Cc1nc2ccccn2c(=O)c1NC(=O)c1cccc2ccccc12,3,0,4,-2,-7
O=C(NCC(=O)N1CCCCCCC1)c1ccc(Br)o1,12,-3,8,-2,1
CN=c1scc(C)n1/N=C/c1ccc(O)cc1O,-5,2,9,1,99*
Cc1ccc(-c2nn(C)c(=O)c3ccccc23)cc1CN1CCCCC1,3,47*,nt,-1,-4
Cc1ccc(OCC(=O)NNC(=O)c2ccc3c(=O)n4c(nc3c2)CCC4)cc1,-7,-8,7,-3,nt
Nc1nc(Nc2ccc(Cl)cc2)nc2ccccc12,5,-2,-2,-1,65
CC[C@@]1(c2ccccc2OC)C(=O)N(C(=O)OC)N1C(=O)OC,-2,-3,-1,0,nt
O=C(O)[C@@H]1CCCN1C(=O)c1ccccc1N1C(=O)[C@@H]2Cc3c([nH]c4ccccc34)C(c3cccc(Cl)c3)N2C1=O (stereo partly drawn),7,-5,-4,-1,97*
CC1CN(Cc2ccccc2)C(=O)NC1=O (stereo not drawn),-8,1,-4,0,nt
O=C(NCCNC(=O)c1ccc(Br)o1)c1cccnc1,-16,-4,2,-1,-11
COc1ccc(C(=O)NC(=S)NCc2ccco2)cc1Br,-2,1,-1,-3,-3
Cc1ccc(NCCNc2ccc(C)cc2)cc1,13,0,-5,0,99*
COc1cc(Br)c(C(=O)c2nccc3cc(OC)c(OC)cc23)cc1OC,0,-3,19,71*,-154
CC(C)(C)c1cc(N)n2nc(C(C)(C)C)cc2n1,53*,-9,-1,1,-9
CC(C)CN1C(=O)C(=O)N(CC(=O)c2ccc3c(c2)OCO3)C1=O,-7,-11,-3,-3,nt
Cc1ccccc1CN1C2=NCCN2c2ccccc21,2,1,-2,-1,99*
c1ccc2c(c1)CC1(CCCC1)N=C2N1CCOCC1,-3,68*,8,0,nt
COc1ccc(CCNC(=O)Cn2c(-c3nonc3N)nc3ccccc32)cc1OC,10,40*,-7,nt,6
C/C(N)=C(/C#N)C(=O)COC(=O)Cc1coc2ccc3ccccc3c12,5,79*,nt,-1,-147
Cc1ccc(C)c(NC(=O)CSc2nc3ccc(N4C(=O)c5ccccc5C4=O)cc3s2)c1,-11,-3,0,0,86*
O=C(c1ccc(CS(=O)(=O)c2ccc(Br)cc2)o1)N1CCCC1,6,-5,7,1,96*
COc1c2ccoc2nc2c(OC)c(O)ccc12,6,-3,35,1,99*
Nc1ccc2nc(-c3ccc(-c4nc5ccc(N)cc5[nH]4)cc3)[nH]c2c1,nt,nt,nt,nt,99*
COc1ccc(/C=N/NC(=O)CNC(=O)c2ccc3c(c2)OCCO3)c(C(=O)O)c1OC,-2,-1,nt,-1,17
Cc1ccc(CN2[C@@H](CC3CCCCC3)COCCS2(=O)=O)cc1,-9,-3,1,-1,0
Cc1ccc(CCNC(=O)C2CCC(=O)N(Cc3cccc(F)c3)C2)cc1 (stereo not drawn),-5,59*,-4,0,-4
Cc1csc(NC(=O)CSC2=NCCS2)n1,-5,-3,8,-1,99*
Cc1cccnc1NC(=O)CNC(=O)C12CC3CC(CC(C3)C1)C2,-1,-4,-4,1,nt
Cc1noc(C)c1COc1ccc(C(=O)Nc2nnc(CC(C)C)s2)cc1,-2,0,-3,0,-2
Cc1ccc(C)c(NC(=O)CN(C)C(=O)c2ccc(-c3cccc(C(F)(F)F)c3)o2)c1,-1,-2,3,-2,1
